Laboratory results published in ChEMBL document CHEMBL4619773, “Chemoreactive-Inspired Discovery of Influenza A Virus Dual Inhibitor to Block Hemagglutinin-Mediated Adsorption and Membrane Fusion” (J Med Chem, 2020).
pKd: −log10 of the molar value. In brackets after ≈: the same amount, converted by molar mass. Activity calls are given as the source filed them. No cut-off for these calls is given here.

What was measured:
[1] = Elimination half life in mouse at 0.5 mg/kg, iv administered as single dose; format: ADME, organism-based; details: in vivo, read-out: beta t1/2 (converted)
Procedure, shortened: (§1)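 Male Kunming mice (20-25 g) and male Sprague Dawley rats (180-220 g) were fasted 12 h before dosing. Oral dosing was by gavage as a suspension in 0.5% sodium carboxymethyl cellulose; iv dosing was via tail vein in PEG400. Serial plasma samples were taken to 24 h, protein-precipitated with acetonitrile plus N-CH3 internal standard, and quantified by LC-MS/MS (n=3). Bioavailability = AUCoral/AUCiv.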

[2] = Oral bioavailability in mouse at 5 mg/kg administered as single dose; format: ADME, organism-based; details: in vivo
Procedure, shortened: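 Male Kunming mice (20–25 g) and male SD rats (180–220 g) were fasted 12 h before dosing. Compound was suspended in 0.5% CMC-Na and given by gavage (5 mg/kg mice, 3.5 mg/kg rats), or dissolved in PEG400 and given iv via tail vein (0.5 mg/kg mice, 0.35 mg/kg rats). Plasma was sampled from 5 min to 24 h and analysed by LC-MS/MS (n=3). F = AUCoral/AUCiv.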

[3] = Cumulative drug excretion in mouse urine at 0.5 mg/kg, iv administered as single dose measured after 72 hrs; format: ADME, organism-based; details: read-out: Drug excretion
Procedure, shortened: (§2)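 Single oral (gavage, 0.5% CMC-Na) or iv (tail vein, PEG400) dosing was given to male Kunming mice or Sprague Dawley rats held in metabolic cages. Urine and feces were collected at intervals to 72 h. Feces were dried, ground and homogenized in water (1:9 w/v). Samples were precipitated with acetonitrile containing internal standard and analysed by LC-MS/MS.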

[4] = Cumulative drug excretion in mouse feces at 0.5 mg/kg, iv administered as single dose measured after 72 hrs; format: ADME, organism-based; details: faeces, read-out: Drug excretion; procedure, shortened: as §2
[5] = Half life in rat at 0.35 mg/kg /kg, iv administered as single dose; format: ADME, organism-based; details: in vivo; procedure, shortened: as §1
[6] = AUC (0 to t) in rat at 3.5 mg/kg , po administered as single dose; format: ADME, organism-based; details: in vivo; procedure, shortened: as §1
[7] = test system: Influenza A virus H3N2; experiment: Antiviral activity against Influenza A virus H3N2 (A/swine/Minnesota/02719/2009) infected in MDCK cells by HA assay; format: functional, organism-based
Procedure, shortened: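 MDCK cells were infected at high moi (≈3.0 PFU/cell). Virus-containing supernatants were serially diluted 2-fold and mixed with an equal volume of 1% chicken red blood cells. After 60 min at 4 °C, wells were scored for button sedimentation versus opaque agglutination to give titers.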

[8] = Toxicity in Influenza A virus (A/Puerto Rico/8/1934(H1N1)) infected Kunming mouse assessed as induction of body weight loss at 20 to 40 ug/day dosed intranasally starting 4 hrs after viral challenge and continued for 7 days by plaque assay; format: organism-based; details: in vivo, inhaled_or_intranasal
[9] = test system: Influenza A virus; experiment: Antiviral activity against Influenza A virus (A/Puerto Rico/8/1934(H1N1)) infected in Kunming mouse assessed as decrease in lung IL6 level at 20 to 40 ug/day dosed intranasally starting 4 hrs after viral challenge and continued for 4 days by ELISA; format: functional, organism-based
Procedure, shortened: (§3)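 Four-week-old female Kunming mice received PR8 intranasally (500 PFU/mouse in 40 µL PBS) and were then dosed once daily orally or intranasally. Lungs were collected on day 4, and TNF-α and IL-6 in lung tissue were measured by ELISA.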

[10] = test system: Influenza A virus; experiment: Antiviral activity against Influenza A virus (A/Puerto Rico/8/1934(H1N1)) infected in Kunming mouse assessed as decrease in lung IL6 level at 5 to 10 mg/kg/day, po starting 4 hrs after viral challenge and continued for 4 days by ELISA; format: functional, organism-based; procedure, shortened: as §3
[11] = Toxicity in Kunming mouse assessed as effect on AST level at 5 to 10 mg/kg/day, po for 7 days; format: organism-based; details: in vivo, 168 h
Procedure, shortened: (§4)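 Male Kunming mice (20–25 g) received compound orally at 5 or 10 mg/kg/day, suspended in 0.5% sodium carboxymethyl cellulose, once daily for 7 days; controls received vehicle. Serum was collected under isoflurane 24 h after the last dose. AST, ALT, CR, BUN, LDH, CK and CK-MB were measured with commercial kits.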

[12] = Toxicity in Kunming mouse assessed as effect on ALT level at 5 to 10 mg/kg/day, po for 7 days; format: organism-based; details: in vivo, 168 h; procedure, shortened: as §4
[13] = Toxicity in Kunming mouse assessed as effect on CK-MB level at 5 to 10 mg/kg/day, po for 7 days; format: organism-based; details: in vivo, 168 h; procedure, shortened: as §4
[14] = target: Neuraminidase (Influenza A virus (A/Puerto Rico/8/1934(H1N1))) (UniProt P03468); experiment: Inhibition of neuraminidase in inactivated Influenza A virus (A/Puerto Rico/8/1934(H1N1)) supernatants at 12.5 to 200 ug/mL pre-incubated for 30 mins by fluorescence based assay relative to control
Procedure, shortened: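 Inactivated PR8 virus supernatant was mixed with compound diluted in 33 mM MES ([…]) and 4 mM CaCl2 for 30 min at 37 °C. MUNANA (20 µM) was then added for 30 min at 37 °C. The reaction was stopped with 25% ethanol and 0.1 M glycine, pH 10.7. Fluorescence was read at ex 360 and em 440 nm.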

[15] = target: Hemagglutinin (Influenza A virus (A/Puerto Rico/8/1934(H1N1))) (UniProt P03452); experiment: Inhibition of Hemagglutinin in Influenza A virus (A/Puerto Rico/8/1934(H1N1)) assessed as reduction in virus-induced aggregation of chicken erythrocytes at 3.125 to 50 ug/mL incubated for 60 mins by hemagglutination assay
Procedure, shortened: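 Hemagglutination inhibition with PR8 virus and chicken RBCs standardized per the WHO manual. Virus was serially diluted 2-fold and 1% cRBCs were added at equal volume. After 60 min at 4 °C, negative wells show a sedimented red button and positive wells stay opaque without sedimentation. Compound was tested at 3.125–50 µg/mL.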

[16] = Binding affinity to Influenza A virus (A/Aichi/2/1968(H3N2)) Hemagglutinin at 1.5625 to 50 uM by SPR assay
Procedure, shortened: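 HA protein was immobilized on CM5 chips. Compound (50, […], 12.5, 6.25, 3.125, 1.5625 µM) was injected for 2 min, followed by a 10-min PBST wash and regeneration with 2 mM NaOH for 30 s. Runs were at 25 °C with 2 µl/s flow, using a blank HA-free reference channel. KD was obtained from kinetic fitting.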

[17] = test system: Influenza A virus; experiment: Antiviral activity against wild type Influenza A virus (A/Puerto Rico/8/1934(H1N1)) pseudovirus infected in 293FT cells incubated for 48 hrs by inverted fluorescence microscopy; format: functional, organism-based
Procedure, shortened: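 GFP-reporter lentiviral pseudoviruses bearing PR8 wild-type or mutant (T30N/E233D/T359A or T359A) HA plus NA were produced in 293FT cells. Pseudovirus was pretreated with 50 µg/ml compound for 1 h at 37 °C before infection. GFP-positive cells were counted by fluorescence microscopy at 48 h p.i.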

[18] = test system: Influenza A virus; experiment: Antiviral activity against Influenza A virus (A/Puerto Rico/8/1934(H1N1)) infected in human A549 cells assessed as reduction in endocytosis and nuclear import of viral RNP by measuring green fluorescence of NP protein in both cytoplasm and nucleus at 25 ug/ml during early infection stage (0 to 2 hrs post infection) by indirect immunofluorescence assay; format: functional, organism-based
Procedure, shortened: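 PR8 virus was pretreated with or without 25 µg/ml compound for 1 h at 37 °C before infection. After adsorption, compound- or DMSO-containing medium was added. At 2 h p.i. cells were fixed (4% PFA), permeabilized (0.5% Triton X-100) and blocked (2% BSA). They were stained with anti-NP antibody, FITC secondary antibody and DAPI, then imaged by confocal microscopy.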

Hemagglutinin (Influenza A virus (A/Puerto Rico/8/1934(H1N1))), sequence (P03452 whole entry): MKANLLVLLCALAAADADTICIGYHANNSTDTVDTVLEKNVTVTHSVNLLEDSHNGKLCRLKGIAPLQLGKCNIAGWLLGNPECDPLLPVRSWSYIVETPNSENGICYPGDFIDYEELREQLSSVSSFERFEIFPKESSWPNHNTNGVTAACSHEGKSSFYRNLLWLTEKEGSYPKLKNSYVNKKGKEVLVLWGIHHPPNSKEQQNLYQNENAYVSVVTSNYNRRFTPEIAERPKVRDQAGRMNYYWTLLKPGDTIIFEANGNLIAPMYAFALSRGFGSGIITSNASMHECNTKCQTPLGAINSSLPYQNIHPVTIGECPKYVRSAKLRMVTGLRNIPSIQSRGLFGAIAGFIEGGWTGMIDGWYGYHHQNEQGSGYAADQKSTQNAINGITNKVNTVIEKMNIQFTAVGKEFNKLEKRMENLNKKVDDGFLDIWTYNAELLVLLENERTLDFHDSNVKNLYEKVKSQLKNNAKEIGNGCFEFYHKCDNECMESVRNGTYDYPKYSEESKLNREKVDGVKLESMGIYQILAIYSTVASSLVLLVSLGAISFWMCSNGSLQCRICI
Neuraminidase (Influenza A virus (A/Puerto Rico/8/1934(H1N1))), sequence (P03468 whole entry): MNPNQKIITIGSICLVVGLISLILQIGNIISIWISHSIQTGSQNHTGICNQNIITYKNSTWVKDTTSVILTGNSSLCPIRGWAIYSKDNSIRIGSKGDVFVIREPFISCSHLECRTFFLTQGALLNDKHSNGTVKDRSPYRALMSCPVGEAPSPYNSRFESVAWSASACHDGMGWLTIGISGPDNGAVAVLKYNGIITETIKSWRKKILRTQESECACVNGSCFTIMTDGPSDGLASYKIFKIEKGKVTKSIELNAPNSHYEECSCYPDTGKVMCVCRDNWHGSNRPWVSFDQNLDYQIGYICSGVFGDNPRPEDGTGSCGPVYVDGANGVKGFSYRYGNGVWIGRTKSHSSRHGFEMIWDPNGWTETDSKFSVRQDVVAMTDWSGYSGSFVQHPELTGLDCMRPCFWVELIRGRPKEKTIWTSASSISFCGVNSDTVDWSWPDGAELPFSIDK

`CC(=O)c1cc(C)c(O)c(Cc2[nH]c3ccccc3c2Cc2c(O)c(C)cc(C(C)=O)c2O)c1O` showed a half-life [1] of 3.4 h, a bioavailability [2] of 5.7% and a dose excreted at 72 h [3] of 0.3%. It also gave a dose excreted at 72 h [4] of 29.1%, a half-life [5] of 4.8 h and an AUC(0-t) [6] of 1360 ng·h/mL. The Activity [7] was “Dose-dependent effect”, the Activity [8] was “Non-Toxic” and the Activity [9] was “Active”. The Activity [10] was “Active”, the Activity [11] was “Non-Toxic” and the Activity [12] was “Non-Toxic”. For the same compound, the Activity [13] was “Non-Toxic”, the inhibition [14] was less than 15% and the inhibition [15] was “Active”. For the same compound, the pKd [16] was 5.14, the IC50 [17] was 6 µg/mL (≈ 12.7 µM) and the Activity [18] was “Active”.
